NF-kB expr up = raises NF-kB expression in human neuronal cells; AID 1239; fold change at 12.5 µM; 190,000 tested, 1.6% active; NF-kB reporter expression; stronger effect = higher value; in the data active = fold change above about 3.3
PPC-1+TRAIL kill = compounds killing PPC-1 cancer cells with TRAIL present (potentiator screen, no TRAIL-free arm); PPC-1 cells + TRAIL, ATPLite viability luminescence; cell killing (% activity), % at 4 µM or 5 µM; 220,000 tested, 0.41% active;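 active = cell killing above 50% in the first pass at 4 µM, then a duplicate retest at 5 µM averaging 50% or more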
FLuc inh counter = inhibits firefly luciferase, flagging false hits in luciferase inhibition screens. ATPLite firefly luciferase biochemical luminescence, 10 min. AID 1006. P08659. 200,000 tested, 1.5% active. inhibition, % at 10 µM;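 active = inhibition above about 50% when tested at 10 µM, limit read from the data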
Target sequence (P08659 whole entry, looked up): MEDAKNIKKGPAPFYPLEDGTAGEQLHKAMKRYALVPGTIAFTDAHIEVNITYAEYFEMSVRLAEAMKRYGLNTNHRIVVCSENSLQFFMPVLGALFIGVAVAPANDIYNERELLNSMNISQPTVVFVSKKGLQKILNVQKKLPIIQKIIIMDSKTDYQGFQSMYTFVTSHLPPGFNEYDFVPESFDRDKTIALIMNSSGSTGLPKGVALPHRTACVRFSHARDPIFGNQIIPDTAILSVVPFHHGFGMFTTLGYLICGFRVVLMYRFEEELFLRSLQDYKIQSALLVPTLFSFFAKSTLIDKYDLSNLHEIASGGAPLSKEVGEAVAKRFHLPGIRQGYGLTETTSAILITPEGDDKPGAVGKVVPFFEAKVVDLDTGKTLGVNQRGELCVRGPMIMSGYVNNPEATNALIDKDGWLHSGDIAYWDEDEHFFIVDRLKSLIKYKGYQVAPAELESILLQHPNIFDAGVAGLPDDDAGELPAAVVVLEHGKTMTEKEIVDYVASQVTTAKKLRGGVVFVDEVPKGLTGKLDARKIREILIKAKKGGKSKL
FLuc act counter = affects firefly luciferase, flagging false hits in luciferase stimulation screens; ATPlite luciferase biochemical, luminescence, 10 min; 0 = ATP-free wells, 1 = DMSO control; activation factor at 10 µM; 200,000 tested, under 10 active;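 active = luciferase activation factor, scaled between plate controls, of at least 2 with compound at 10 µM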
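Assay system: Luciferase/luciferin detection reagent, cell-free biochemical luciferase assay / Read-out: luciferase activation / Benchmarks: No-ATP low control, compound-free enzyme-plus-ATP high control / Medium: PBS buffer for ATP / Detection: luminescence measurement of luciferase light output / Schedule: 10 min at ambient temperature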
TRAIL sens C8 = caspase-8 TRAIL sensitization. 360,000 tested, 1% active. NB7+C8 cells + TRAIL, ATPlite viability luminescence. inhibition (viability loss, TRAIL sensitization), % at 10 µM. AID 624354;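 active = compounds causing at least 50% loss of cell viability in the single-dose screen, relative to plate controls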
APP 5'UTR act = activates APP 5'UTR luciferase reporter. 190,000 tested, 1% active. AID 1276. activation, % at 2 µM. SH-SY5Y APP 5'UTR luciferase reporter, luminescence; zero percent = DMSO vehicle wells;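 active = activation above a set limit, based on mean plus 3 SD of controls, cut at about 140% in these data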
PPC1 cytotox = PPC-1 cell cytotoxicity; PPC-1 viability, ATPlite luminescence, overnight; cytotoxicity, % at 5 µM; shares compounds with PPC-1+TRAIL kill; 1,200 tested, 50% active;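 active = reconfirmed compounds whose average cytotoxicity reaches 50% or more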
Hits are given with their value; i = inactive; nt = no result given. Compounds with a hit are over-represented: about 2.2% of the library has one in this group of screens.

SMILES	NF-kB expr up	PPC-1+TRAIL kill	FLuc inh counter	FLuc act counter	TRAIL sens C8	APP 5'UTR act	PPC1 cytotox
O=S1(=O)CC(N2CC=CC2)CN1Cc1cn(Cc2cccc(C(F)(F)F)c2)nn1 (stereo not given)	nt	nt	nt	nt	i	nt	nt
Cc1cccc(C)c1-n1nnnc1C(c1cc2ccccc2o1)N1CCN(C/C=C/c2ccccc2)CC1 (stereo not given)	nt	nt	nt	nt	i	nt	nt
COc1ccc(C=O)cc1COc1ccc([N+](=O)[O-])c(C)c1	i	i	i	i	i	i	nt
Cc1nc2cc(-c3ccccc3)sc2c(=O)n1N	i	65.3	88.8	i	75.7	i	63.7
CC1CCCC/C1=N\NS(=O)(=O)c1ccc(Br)cc1 (stereo not given)	i	i	i	i	i	i	i
CCCCCc1ccc(OCCCC[n+]2cccc(C)c2)c(CCCCC)c1	i	i	i	i	i	i	i
C=CCn1c(N/N=C/c2ccc(O)cc2)nc2ccccc2c1=O	i	i	81.8	i	i	i	i
Cc1ccccc1Cn1ccc(NC(=O)CCSc2nc(-c3ccco3)cc(C(F)(F)F)n2)n1	i	i	i	i	i	i	i
Cc1ccn2cc(-c3ccc(Br)cc3)nc2c1	nt	82	nt	nt	86	nt	83
Cc1ccc(S(=O)(=O)N2CCC(=O)N([C@H](COCc3ccc(Cl)c(Cl)c3)Cc3ccccc3)CC2)cc1	nt	nt	nt	nt	i	nt	nt
Cc1ccc(-c2cc3c(N=O)c4ccccc4c-3n[nH]2)cc1	i	94.6	93.6	i	93.5	i	94.3
Fc1cccc(Cc2c(-c3ccco3)nc3c4ccccc4ccn23)c1	nt	nt	nt	nt	i	nt	nt
COc1ccc(-c2nc3ccccc3s2)cc1O	i	82.7	91.2	i	82.5	224.7	83.6
COC(=O)c1ccc(OCC(=O)c2ccc(O)cc2O)cc1	i	i	65.4	i	i	i	i
CCCNC(=O)C1(C)CCCN(Cc2cc(-c3ccccc3)n(C)n2)C1 (stereo not given)	nt	nt	nt	nt	i	nt	nt
O=C1CCC(=O)N1c1nc2nc(-c3ccccc3)cc(-c3ccccc3)n2n1	i	i	i	i	i	i	i
CC1=C(C(=O)N2CCCCCC2)CC(CC(=O)NC2CCCC2)C(=O)N1Cc1ccc(C(C)(C)C)cc1 (stereo not given)	nt	nt	nt	nt	i	nt	nt
CCOC(=O)C[n+]1c(C)sc2ccc(OC)cc21	i	i	i	i	i	i	i
CS(=O)(=O)N1CCCCC1c1cc(C(=O)NCc2ccc(Cl)c(Cl)c2)no1 (stereo not given)	nt	nt	nt	nt	i	nt	nt
COc1ccc(C(=O)N=c2nc3ccccn3s2)cc1	i	90.5	96.6	i	91.0	i	90.1
COc1ccc2oc3c(ccc[n+]3C)c(=O)c2c1	nt	nt	nt	nt	i	nt	nt
CC(C)N(C)C1CCN(C(=O)Nc2ccc(Cl)c(Cl)c2)CC1	i	i	i	i	i	i	i
COc1cc(-c2coc3c(C(=O)NCc4ccc(C(F)(F)F)cc4)cccc23)ccc1O	nt	nt	nt	nt	i	nt	nt
CCOC(=O)c1sc(=NC(=O)c2cccc(OC)c2)n(C)c1C	i	i	i	i	i	i	nt
O=C(Nc1ccc(-c2nc3cccnc3s2)cc1)C1CCCO1 (stereo not given)	i	62	91	i	i	i	64
SMILES	NF-kB expr up	PPC-1+TRAIL kill	FLuc inh counter	FLuc act counter	TRAIL sens C8	APP 5'UTR act	PPC1 cytotox
COc1cc(SC)ccc1C(=O)Nc1ccccn1	nt	68.4	nt	nt	76.7	nt	66.3
Cc1cc(C(=O)COC(=O)c2ccc[nH]c2=O)c(C)n1C	i	i	i	i	i	i	nt
Cc1nc2nc(C)c(C)nc2nc1C	nt	nt	nt	nt	i	nt	nt
N#Cc1ccc(/C=C/C(=O)c2ccco2)cc1	i	i	i	i	i	i	nt
COc1cccc2c1C(=O)O/C2=C/c1ccc2c(c1)OCO2	i	i	85	i	63	i	i
Cc1ccc(O)c(-c2cc(-c3ccccc3C)[nH]n2)c1	i	i	i	i	i	i	nt
O=C(CSc1nnc(-c2cccs2)o1)NCC1CN(Cc2ccccc2)CCO1 (stereo not given)	i	i	i	i	i	i	i
CSc1ncccc1C(=O)Nc1ncc(C)s1	nt	nt	nt	nt	i	nt	nt
CN1CCN(c2ccc(S(=O)(=O)N3CCCCC3)cc2NC(=O)/C=C/c2ccc(OC(F)F)cc2)CC1	nt	nt	nt	nt	i	nt	nt
Clc1ccccc1CSc1ncccn1	i	i	i	i	i	i	i

Source: PubChem (several laboratories)
